This is a sample that favours compounds with a hit; in the whole collection about 3.5% have one here.
MrgX1 PAM = allosterically activates human MrgX1 receptor signaling. B-score at 10 µM. hit rate 0.63% among 310,000. MrgX1-HEK293, Fluo-4 calcium flux, FDSS; active compounds read high. AID 588675. Q96LB2;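 active = plate-corrected calcium response at least 3 library SD above typical, normal starting fluorescence, not activating the receptor alone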;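 also: compound read alongside a low EC10 to EC30 dose of BAM8-22 agonist; peak minus trough fluorescence over baseline measured at the second addition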
Target sequence (Q96LB2 whole entry, looked up): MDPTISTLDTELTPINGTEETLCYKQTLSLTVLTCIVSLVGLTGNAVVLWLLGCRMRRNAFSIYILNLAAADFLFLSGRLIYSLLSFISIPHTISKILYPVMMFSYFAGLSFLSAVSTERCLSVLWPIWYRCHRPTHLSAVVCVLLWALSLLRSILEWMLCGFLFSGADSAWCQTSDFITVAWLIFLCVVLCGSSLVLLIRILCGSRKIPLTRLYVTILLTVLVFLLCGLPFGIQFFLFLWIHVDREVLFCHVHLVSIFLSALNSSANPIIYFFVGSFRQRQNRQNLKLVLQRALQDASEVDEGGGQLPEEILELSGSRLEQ
MrgX1 ag = agonists of human MrgX1 receptor; AID 588627; B-score at 10 µM; MrgX1-HEK293 cells, Fluo-4 calcium fluorescence, agonist mode; active compounds read high; hit rate 0.44% among 310,000; Q96LB2;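 active = calcium response B-score plate-corrected fluorescence ratio at least 3 library SD, with starting fluorescence B-score inside 5 SD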
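Test system: Stable human MrgX1 HEK293 cell line | Schedule: Overnight plating before 1 h dye loading | Read-out basis: Baseline-normalised fluorescence change ratio, B-scored | Detection: Kinetic calcium dye fluorescence, Fluo-4 NW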
RGS4 pot = RGS4 potentiation or activation; HEK293 M3R/inducible RGS4, carbachol calcium flux Fluo4; active compounds read low; B-score at 10 µM; hit rate 0.92% among 310,000; AID 463111;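 active = B-score of the integrated calcium signal more than 4 SD below the library mean, with starting fluorescence not abnormally high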;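 also: negative B-score means reduced calcium response which marks RGS4 activation or potentiation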
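Test system: HEK293 cells with stable M3R and inducible RGS4; also added: carbachol at ECmax as muscarinic agonist stimulus; schedule: dye loading 30 min 37 °C, buffer rest 30 min RT; technique: kinetic calcium fluorescence imaging with Fluo4-AM dye, 2 µM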
RGS4 inh = inhibitors of human RGS4; P49798; HEK293 M3R/RGS4 inducible, Fluo-4 calcium flux; active compounds read high; triggered by carbachol at its EC20; B-score at 10 µM; hit rate 0.45% among 310,000;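 active = B-score, a plate-corrected calcium signal, over three deviations above library mean, with baseline fluorescence within five deviations of library mean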;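 also: RGS4 expression induced by doxycycline in cells with stable M3 receptor; B-score is computed from the integrated fluorescence ratio over baseline after carbachol; higher B-score means a larger calcium signal and so more RGS4 inhibition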
Target sequence (P49798 whole entry, looked up): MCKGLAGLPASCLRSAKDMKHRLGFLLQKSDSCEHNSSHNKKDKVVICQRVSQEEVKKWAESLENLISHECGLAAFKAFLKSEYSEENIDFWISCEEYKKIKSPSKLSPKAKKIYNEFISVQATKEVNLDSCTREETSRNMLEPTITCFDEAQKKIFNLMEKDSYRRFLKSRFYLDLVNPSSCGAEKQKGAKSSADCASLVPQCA
MrgX1 antagonist = blocks BAM8-22 activation of human MrgX1 receptor; B-score at 10 µM; hit rate 1.3% among 310,000; AID 588676; MRGX1-HEK293 calcium flux, Fluo-4, BAM8-22 antagonism; active compounds read low; Q96LB2;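 active = calcium-response B-score plate-corrected more than 3 library SD below zero, starting fluorescence within 5 deviations, no agonist response on first addition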;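 also: peak minus trough fluorescence over baseline after final BAM8-22 challenge near maximal dose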
MrgX1 ant reconf = confirmation of human MrgX1 receptor antagonists; remaining BAM8-22 calcium response % of control (active compounds read low), % at 10 µM; hit rate 19% among 2,300; MrgX1-HEK293, BAM8-22 calcium flux, Fluo-4; active compounds read low; shares compounds with MrgX1 antagonist;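 active = remaining agonist calcium response no higher than 100% minus 3 SD of agonist-only control wells, with starting fluorescence near control levels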;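 also: agonist BAM8-22 given at a near maximal EC90 to ECmax level; peak minus minimum fluorescence divided by baseline after agonist addition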
HEK293 Ca flux = MrgX1 antagonist counter-screen hit in parental HEK293 cells | Fluo-4 calcium fluorescence, FDSS | fluorescence ratio F(max-min)/F0 at 10 µM | hit rate 2% among 4,000 | shares compounds with MrgX1 antagonist;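 active = duplicate-averaged calcium fluorescence ratio at least three times the standard deviation of buffer wells, a nonspecific response in parental cells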
HEK293 Ca counter = counter-screen for MrgX1 allosteric activators: effect in parental HEK293 cells; shares compounds with MrgX1 antagonist; parental HEK293 calcium flux, Fluo-4 fluorescence ratio; active compounds read high; fluorescence ratio F(max-min)/F0 at 10 µM; hit rate 0.4% among 4,000; AID 624114;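 active = calcium fluorescence ratio, averaged over duplicates, at least 3 SD of the buffer-well ratio, meaning a nonspecific response in receptor-free cells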;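 also: untransfected parental HEK293 lacking MrgX1 used as counterscreen for MrgX1 allosteric activators; fluorescence change taken during the second addition on a kinetic imager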
HEK293 Ca cntr2 = activity in parental HEK293 cells lacking MrgX1 receptor | AID 624115 | fluorescence ratio F(max-min)/F0 at 10 µM | Fluo-4 calcium fluorescence (FDSS); active compounds read high | hit rate 8.7% among 4,000 | shares compounds with MrgX1 antagonist;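 active = calcium fluorescence ratio at least three times the spread of buffer wells, meaning a non-specific response in parental cells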
* marks the source's active call; other numbers are inactive results.

What do the screens show for `CC(=O)NCCC(=O)Nc1ccc(C)c(F)c1`?
MrgX1 PAM: inactive; MrgX1 ag: inactive; RGS4 pot: inactive; RGS4 inh: inactive; MrgX1 antagonist: inactive

How did CC(=O)Nc1ccc(Nc2cc(C)nc3c(-c4ccc(Cl)cc4)cnn23)cc1 do in these assays?
MrgX1 PAM: inactive; MrgX1 ag: inactive; RGS4 pot: inactive; RGS4 inh: inactive; MrgX1 antagonist: inactive

How did O=[N+]([O-])c1ccc(Nc2nc(N/N=C/c3cccc(F)c3)nc(N3CCCC3)n2)cc1 do in these assays?
MrgX1 PAM: inactive; MrgX1 ag: inactive; RGS4 pot: inactive; RGS4 inh: inactive; MrgX1 antagonist: inactive

How did O=C(c1nc2nc(-c3ccccc3)cc(C(F)(F)F)n2n1)N1CCOCC1 do in these assays?
MrgX1 PAM: inactive; MrgX1 ag: inactive; RGS4 pot: inactive; RGS4 inh: inactive; MrgX1 antagonist: -5.5*; MrgX1 ant reconf: 85%*; HEK293 Ca flux: inactive; HEK293 Ca counter: inactive; HEK293 Ca cntr2: inactive

What do the screens show for `CN(C)c1ccc(C(=O)N/N=C/c2ccccn2)cc1`?
MrgX1 PAM: inactive; MrgX1 ag: inactive; RGS4 pot: inactive; RGS4 inh: inactive; MrgX1 antagonist: inactive

What do the screens show for `NCC(=O)Nc1ccc(Cl)cc1C(=O)c1ccc[nH]1`?
RGS4 pot: inactive; RGS4 inh: inactive

How did CN1CCC(NCCC(c2ccc(F)cc2)c2ccc(Cl)cc2)CC1 (centres undefined) do in these assays?
MrgX1 PAM: inactive; MrgX1 ag: inactive; RGS4 pot: inactive; RGS4 inh: inactive; MrgX1 antagonist: -4.6*; MrgX1 ant reconf: inactive; HEK293 Ca flux: inactive; HEK293 Ca counter: inactive; HEK293 Ca cntr2: inactive

How did O=C(Nc1cn(-c2ccccc2)nc1-c1ccc(F)cc1)c1ccccc1 do in these assays?
MrgX1 PAM: inactive; MrgX1 ag: inactive; RGS4 pot: inactive; RGS4 inh: inactive; MrgX1 antagonist: -5.3*; MrgX1 ant reconf: 81%*; HEK293 Ca flux: inactive; HEK293 Ca counter: inactive; HEK293 Ca cntr2: inactive

What do the screens show for `CCc1ccc(N2C(=O)Nc3ccc(Br)cc3C2(O)C(=O)NCCN(C)C)cc1` (centres undefined)?
MrgX1 PAM: inactive; MrgX1 ag: inactive; RGS4 pot: inactive; RGS4 inh: inactive; MrgX1 antagonist: inactive

How did Clc1ccc2nnnc(-c3ccccc3)c2c1 do in these assays?
MrgX1 PAM: inactive; MrgX1 ag: inactive; RGS4 pot: inactive; RGS4 inh: inactive; MrgX1 antagonist: -4.6*; MrgX1 ant reconf: inactive; HEK293 Ca flux: inactive; HEK293 Ca counter: inactive; HEK293 Ca cntr2: inactive

How did CC(C)(C)C(=O)O/N=C(\N)COc1cccc(Cl)c1 do in these assays?
MrgX1 PAM: inactive; MrgX1 ag: inactive; RGS4 pot: inactive; RGS4 inh: inactive; MrgX1 antagonist: inactive

What do the screens show for `CCCc1cc(=O)oc2cc(C)cc(OCC(=O)N3CCC(C(N)=O)CC3)c12`?
MrgX1 PAM: inactive; MrgX1 ag: inactive; RGS4 pot: inactive; RGS4 inh: inactive; MrgX1 antagonist: -4.9*; MrgX1 ant reconf: inactive; HEK293 Ca flux: inactive; HEK293 Ca counter: inactive; HEK293 Ca cntr2: inactive

What do the screens show for `CCC(Oc1ccccc1OC)C(=O)Nc1ccc2c(c1)OCO2` (centres undefined)?
MrgX1 PAM: inactive; MrgX1 ag: inactive; RGS4 pot: inactive; RGS4 inh: inactive; MrgX1 antagonist: inactive

How did Cc1cc(C)c(NC(=O)C2CCN(c3cnccn3)CC2)c(C)c1 do in these assays?
MrgX1 PAM: inactive; MrgX1 ag: inactive; RGS4 pot: inactive; RGS4 inh: inactive; MrgX1 antagonist: -6.1*; MrgX1 ant reconf: inactive; HEK293 Ca flux: inactive; HEK293 Ca counter: inactive; HEK293 Ca cntr2: inactive

What do the screens show for `CC1=C(C(=O)OCc2ccccc2)C(c2cccc([N+](=O)[O-])c2)NC(=O)N1C` (centres undefined)?
MrgX1 PAM: inactive; MrgX1 ag: inactive; RGS4 pot: inactive; RGS4 inh: inactive; MrgX1 antagonist: inactive

Results for Cc1cccc(N=Cc2[nH]c3ccc(Br)c(Cl)c3c2O)c1 ?
MrgX1 PAM: inactive; MrgX1 ag: inactive; MrgX1 antagonist: -5.9*; MrgX1 ant reconf: inactive; HEK293 Ca flux: 0.18*; HEK293 Ca counter: inactive; HEK293 Ca cntr2: inactive

Results for Cc1ccc(CNC(=O)CCCn2nc(C)n3ccnc3c2=O)cc1 ?
MrgX1 PAM: inactive; MrgX1 ag: inactive; RGS4 pot: inactive; RGS4 inh: inactive; MrgX1 antagonist: inactive

Results for Cn1cccc1/C=C(/C#N)C(N)=S ?
MrgX1 PAM: inactive; MrgX1 ag: inactive; RGS4 pot: inactive; RGS4 inh: inactive; MrgX1 antagonist: inactive

Results for Cn1c(=O)c(=O)n(C)c2cc(N3CCOCC3)c(NS(=O)(=O)c3ccc(F)c(Cl)c3)cc21 ?
MrgX1 PAM: inactive; MrgX1 ag: inactive; RGS4 pot: inactive; RGS4 inh: inactive; MrgX1 antagonist: inactive

Results for COc1ccccc1CNC(c1ccccc1)c1ccccc1 ?
MrgX1 PAM: inactive; MrgX1 ag: inactive; RGS4 pot: inactive; RGS4 inh: inactive; MrgX1 antagonist: inactive

How did Cc1cccc(-n2nnc(C(=O)NCc3ccccc3)c2N)c1 do in these assays?
MrgX1 PAM: inactive; MrgX1 ag: inactive; RGS4 pot: inactive; RGS4 inh: inactive; MrgX1 antagonist: -8.4*; MrgX1 ant reconf: inactive; HEK293 Ca flux: inactive; HEK293 Ca counter: inactive; HEK293 Ca cntr2: inactive

What do the screens show for `NNc1ccc(Cc2ccc(Cl)cc2Cl)nn1`?
MrgX1 PAM: inactive; MrgX1 ag: inactive; RGS4 pot: inactive; RGS4 inh: inactive; MrgX1 antagonist: inactive

Results for O=C(Nc1ccc2c(c1)OCO2)c1cc(-c2cccnc2)nc2ccccc12 ?
MrgX1 PAM: inactive; MrgX1 ag: inactive; RGS4 pot: inactive; RGS4 inh: inactive; MrgX1 antagonist: inactive

High-throughput results (PubChem)
